Molecules are shown by their SMILES.

One series can be described thus: Drug-drug interaction. In kind it is in vivo, human. Particulars: ITZ 200 mg oral solution once daily; during the blood sampling period for VPR. The method in brief: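 This was a fixed-sequence, open-label study. In period 1, the test compound was given as a single oral 4 mg tablet, fasted, with water. After a washout of ≥ 4 weeks, itraconazole 200 mg oral solution was given once daily for 14 days. On day 4 the test compound was dosed 1 h after itraconazole. Plasma was sampled to 11 or 13 days and measured by validated LC–MS/MS. Non-compartmental analysis was used. Log-transformed AUC0–11d and Cmax were analysed by ANOVA with treatment and subject effects, giving ratio estimates, 90% CI and 95% PI.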

The conditions of series [1]: ulipristal acetate with ketoconazole; cited from earlier work.

For the molecule `CCC(C)n1ncn(-c2ccc(N3CCN(c4ccc(OCC5COC(Cn6cncn6)(c6ccc(Cl)cc6Cl)O5)cc4)CC3)cc2)c1=O` (centres unmarked) [ITZ, Itraconazole], the “geometric mean ITZ trough concentrations” value in the series “Drug-drug interaction” is recorded as “above 530 µg/L”.

On to `CC(=O)O[C@]1(C(C)=O)CC[C@H]2[C@@H]3CCC4=CC(=O)CCC4=C3[C@@H](c3ccc(N(C)C)cc3)C[C@@]21C` [ulipristal acetate], for which, in series [1], the “increase in exposure with ketoconazole” value was 5.8 fold.

These data come from PMC6028879 (Clinical Pharmacokinetics, 2018).
